# Measurements: ChEMBL document CHEMBL2150936, “Anticancer activity of small amphipathic β²,²-amino acid derivatives” (Eur J Med Chem, 2012)
# What was measured:
# [1] = test system: CAKI-1; experiment: Cytotoxicity against human CAKI-1 cells after 4 hrs by MTT assay; assay type: functional, cell-based; settings: CAKI-1, 4 h
# [2] = test system: COLO 205; experiment: Cytotoxicity against human COLO205 cells after 4 hrs by MTT assay; assay type: functional, cell-based; settings: COLO 205, 4 h
# [3] = test system: SK-MEL-5; experiment: Cytotoxicity against human SK-MEL-5 cells after 4 hrs by MTT assay; assay type: functional, cell-based; settings: SK-MEL-5, 4 h
# [4] = test system: SF-268; experiment: Cytotoxicity against human SF268 cells after 4 hrs by MTT assay; assay type: functional, cell-based; settings: SF-268, 4 h
# [5] = test system: NCI-H460; experiment: Cytotoxicity against human NCI-H460 cells after 4 hrs by MTT assay; assay type: functional, cell-based; settings: NCI-H460, 4 h
# [6] = test system: MDA-MB-468; experiment: Cytotoxicity against human MDA-MB-468 cells after 4 hrs by MTT assay; assay type: functional, cell-based; settings: MDA-MB-468, 4 h
# [7] = test system: IGROV-1; experiment: Cytotoxicity against human IGROV1 cells after 4 hrs by MTT assay; assay type: functional, cell-based; settings: IGROV-1, 4 h
# [8] = test system: ACHN; experiment: Cytotoxicity against human ACHN cells after 4 hrs by MTT assay; assay type: functional, cell-based
# [9] = test system: SF-539; experiment: Cytotoxicity against human SF539 cells after 4 hrs by MTT assay; assay type: functional, cell-based; settings: SF-539, 4 h
# [10] = test system: M14; experiment: Cytotoxicity against human M14 cells after 4 hrs by MTT assay; assay type: functional, cell-based; settings: M14, 4 h
# [11] = test system: HCT-15; experiment: Cytotoxicity against human HCT15 cells after 4 hrs by MTT assay; assay type: functional, cell-based; settings: HCT-15, 4 h
# [12] = test system: NCI-H322M; experiment: Cytotoxicity against human NCI-H322M cells after 4 hrs by MTT assay; assay type: functional, cell-based
# [13] = test system: PC-3; experiment: Cytotoxicity against human PC3 cells after 4 hrs by MTT assay; assay type: functional, cell-based; settings: PC-3, 4 h
# [14] = test system: KM12; experiment: Cytotoxicity against human KM12 cells after 4 hrs by MTT assay; assay type: functional, cell-based; settings: KM12, 4 h
# [15] = test system: Ramos; experiment: Selectivity index, ratio of EC50 for human RBC to IC50 for human Ramos cells; assay type: functional
# Summary of the method: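 Ramos IC50 came from a 4 h MTT assay: cells at 4 × 10^5 cells/ml in serum-free RPMI-1640, compounds added at once, 37 °C, 2 h MTT, read at 590 nm. RBC EC50 came from hemoglobin release at 405 nm: 1% v/v washed human erythrocytes in PBS, 1 h at 37 °C, Triton X-100 reference. SI = RBC EC50 / Ramos IC50.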
# [16] = test system: SK-MEL-2; experiment: Cytotoxicity against human SK-MEL-2 cells after 4 hrs by MTT assay; assay type: functional, cell-based; settings: SK-MEL-2, 4 h
# [17] = test system: OVCAR-8; experiment: Cytotoxicity against human OVCAR8 cells after 4 hrs by MTT assay; assay type: functional, cell-based; settings: OVCAR-8, 4 h
# [18] = test system: SNB-19; experiment: Cytotoxicity against human SNB19 cells after 4 hrs by MTT assay; assay type: functional, cell-based; settings: SNB-19, 4 h
# [19] = test system: HOP-62; experiment: Cytotoxicity against human HOP62 cells after 4 hrs by MTT assay; assay type: functional, cell-based; settings: HOP-62, 4 h
# [20] = test system: LOX IMVI; experiment: Cytotoxicity against human LOXIMVI cells after 4 hrs by MTT assay; assay type: functional, cell-based
# [21] = test system: 786-0; experiment: Cytotoxicity against human 786-0 cells after 4 hrs by MTT assay; assay type: functional, cell-based; settings: 786-0, 4 h
# [22] = test system: SK-MEL-28; experiment: Cytotoxicity against human SK-MEL-28 cells after 4 hrs by MTT assay; assay type: functional, cell-based; settings: SK-MEL-28, 4 h
# [23] = test system: NCI-H226; experiment: Cytotoxicity against human NCI-H226 cells after 4 hrs by MTT assay; assay type: functional, cell-based; settings: NCI-H226, 4 h
# [24] = test system: NCI/ADR-RES; experiment: Cytotoxicity against human NCI/ADR-RES cells after 4 hrs by MTT assay; assay type: functional, cell-based
# [25] = test system: Ramos; experiment: Cytotoxicity against human Ramos cells after 4 hrs by MTT assay; assay type: functional, cell-based
# Summary of the method: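 Ramos Burkitt's lymphoma cells, kept in suspension in RPMI 1640 with 10% FBS, were seeded at 4 × 10^5 cells/ml in serum-free RPMI 1640. Compounds in RPMI-1640 were added immediately, then 4 h at 37 °C, 5% CO2. MTT was added for a further 2 h, formazan dissolved in acidic isopropanol (0.04 N HCl), and A590 read. Survival was calculated against untreated medium control; 1% Triton X-100 served as positive control.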
# [26] = test system: A549; experiment: Cytotoxicity against human A549 cells after 4 hrs by MTT assay; assay type: functional, cell-based; settings: A549, 4 h
# [27] = test system: Ramos; experiment: Selectivity index, ratio of EC50 for human MRC5 cells to IC50 for human Ramos cells; assay type: functional
# Summary of the method: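 Ramos cells were seeded at 4 × 10^5 cells/ml in serum-free RPMI-1640, and compounds in RPMI-1640 were added at once. MRC-5 fibroblasts were seeded at 1 × 10^5 cells/ml in MEM with 10% FBS, grown overnight, and the medium was then replaced with compound. Both were incubated 4 h at 37 °C, 5% CO2, then given MTT for 2 h. Formazan was dissolved in acidic isopropanol and read at 590 nm. Survival was expressed relative to the untreated medium control. SI = MRC-5 EC50 / Ramos IC50.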
# [28] = read-out: LC50 (the source's name)
compound,measurement,setting,value
NCCNC(=O)C(CN)(Cc1ccc2ccccc2c1)Cc1ccc2ccccc2c1,IC50,[1],2.75 µM
same,TGI,[1],3.02 µM
same,CC50,[1]; [28],6.17 µM
same,IC50,[2],0.34 µM
same,TGI,[2],0.35 µM
same,CC50,[2]; [28],0.69 µM
same,IC50,[3],2.82 µM
same,TGI,[3],3.02 µM
same,CC50,[3]; [28],5.62 µM
same,IC50,[4],2.82 µM
same,TGI,[4],3.02 µM
same,CC50,[4]; [28],6.03 µM
same,IC50,[5],0.33 µM
same,TGI,[5],0.51 µM
same,CC50,[5]; [28],1.7 µM
same,IC50,[6],2.75 µM
same,TGI,[6],2.95 µM
same,CC50,[6]; [28],6.17 µM
same,IC50,[7],3.16 µM
same,TGI,[7],3.24 µM
same,CC50,[7]; [28],7.24 µM
same,IC50,[8],2.75 µM
same,TGI,[8],2.88 µM
same,CC50,[8]; [28],5.5 µM
same,IC50,[9],2.69 µM
same,TGI,[9],2.88 µM
same,CC50,[9]; [28],5.62 µM
same,IC50,[10],3.16 µM
same,TGI,[10],3.24 µM
same,CC50,[10]; [28],6.03 µM
same,IC50,[11],0.79 µM
same,TGI,[11],1.91 µM
same,CC50,[11]; [28],5.01 µM
same,IC50,[12],3.09 µM
same,TGI,[12],2.88 µM
same,CC50,[12]; [28],5.89 µM
same,IC50,[13],3.09 µM
same,TGI,[13],3.31 µM
same,CC50,[13]; [28],6.61 µM
same,IC50,[14],0.74 µM
same,TGI,[14],1.7 µM
same,CC50,[14]; [28],4.57 µM
same,Selectivity Index,[15],112
same,IC50,[16],3.63 µM
same,TGI,[16],3.63 µM
same,CC50,[16]; [28],6.92 µM
same,IC50,[17],3.39 µM
same,TGI,[17],3.72 µM
same,CC50,[17]; [28],7.24 µM
same,IC50,[18],2.95 µM
same,TGI,[18],3.02 µM
same,CC50,[18]; [28],5.62 µM
same,IC50,[19],2.82 µM
same,TGI,[19],2.88 µM
same,CC50,[19]; [28],5.62 µM
same,IC50,[20],0.62 µM
same,TGI,[20],1.7 µM
same,CC50,[20]; [28],4.37 µM
same,IC50,[21],3.16 µM
same,TGI,[21],3.31 µM
same,CC50,[21]; [28],6.31 µM
same,IC50,[22],3.47 µM
same,TGI,[22],3.47 µM
same,CC50,[22]; [28],5.89 µM
same,IC50,[23],3.31 µM
same,TGI,[23],3.39 µM
same,CC50,[23]; [28],7.24 µM
same,IC50,[24],3.16 µM
same,TGI,[24],3.31 µM
same,CC50,[24]; [28],6.46 µM
same,IC50,[25],4.1 µM
same,IC50,[26],2.51 µM
same,TGI,[26],2.88 µM
same,CC50,[26]; [28],5.75 µM
same,Selectivity Index,[27],5.4
